C8 TRAIL sens: caspase-8 TRAIL sensitization; NB7+C8 cells + TRAIL, ATPlite viability luminescence; inhibition (viability loss, TRAIL sensitization), % at 10 µM; hit rate 1% among 360,000;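 active means compounds causing at least 50% loss of cell viability in the single-dose screen, relative to plate controls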
STAT3 act: activators of IL-6 induced STAT3 signaling. U3A cells, IL-6 STAT3-luciferase reporter, luminescence; 100% = signal with IL-6 EC80 alone. activation (% of control), % at 5.6 µM. hit rate 0.91% among 190,000;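 active means activation above the screen-wide mean of compound activation plus 3 SD, cut at about 130% in these data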
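system = STAT3-luciferase reporter U3A cells | reagent = IL-6 stimulus at 33 ng/mL final | timing = 1 h compound pre-exposure, 6 h IL-6 stimulation, 37 °C | measured by = luminescence | evaluation = % activation versus median of IL-6-stimulated wells | control set = IL-6-only wells as 100% reference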
STAT1 blocker: inhibitors of IFN-gamma induced STAT1 signaling. hit rate 0.35% among 200,000. AID 920. inhibition, % at 5.5 µM. NIH 3T3 STAT1-luciferase reporter, luminescence;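 active means inhibition above a set limit, the mean inhibition across all tested compounds plus 3 SD, cut at about 34% in these data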
STAT3 inh-1: STAT3 signaling inhibition | U3A cells, IL-6 STAT3-luciferase reporter, luminescence; host cell line lacks STAT1 | inhibition, % at 5.5 µM | hit rate 0.89% among 190,000;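 active means inhibition above the mean inhibition across all screened compounds plus 3 SD, cut at about 44% in these data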
PPC-1+TRAIL kill: kills PPC-1 cancer cells in the presence of TRAIL | PPC-1 cells + TRAIL, ATPLite viability luminescence | cell killing (% activity), % at 4 µM or 5 µM | hit rate 0.41% among 220,000 | AID 1443;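 active means cell killing above 50% in the first pass at 4 µM, then a duplicate retest at 5 µM averaging 50% or more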
STAT3 inh-2: confirmation of STAT3 signaling inhibitors; shares compounds with STAT3 inh-1; U3A cells, IL-6 STAT3 luciferase reporter, luminescence; cell line lacks STAT1; inhibition, % at 5.7 µM; hit rate 45% among 1,200; AID 1265;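 active means inhibition above the hit cutoff computed for the primary STAT3 screen, cut at about 44% in these data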
NFkB inh STAT3ct: NF-kappaB inhibition in STAT3 inhibitor counter-screen | shares compounds with STAT3 inh-1 | hit rate 36% among 1,200 | inhibition, % at 5.7 µM | HEK293T NF-kB luciferase reporter, TNF-alpha induced | AID 1308;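 active means inhibition above the mean of solvent-only control wells plus 3 SD, cutoff set per campaign, cut at about 13% in these data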
STAT1 inh 2: counter-screen for STAT3 inhibitors: STAT1 inhibition; shares compounds with STAT3 inh-1; hit rate 27% among 1,200; NIH 3T3 STAT1-luciferase reporter, IFN-gamma induced, luminescence; inhibition, % at 5.7 µM;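 active means inhibition above the mean plus 3 SD of solvent-only control wells, limit set per screening run, cut at about 16% in these data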
Numbers stand for hits; i = inactive; nt = no result shown. Hits are enriched below; roughly 1.8% of the tested compounds scored in any of these assays.

SMILES	C8 TRAIL sens	STAT3 act	STAT1 blocker	STAT3 inh-1	PPC-1+TRAIL kill	STAT3 inh-2	NFkB inh STAT3ct	STAT1 inh 2
COc1ccc(Br)cc1/C(C)=N/NC1=NCCN1	i	i	i	54	i	47	i	i
CCOC(=O)c1sc(NC(=O)c2cc3c(s2)CCC(C)C3)nc1C (stereo not given)	i	i	i	56	i	i	i	i
Cc1ccc(-n2cc(C(=O)c3ccccc3O)cn2)cc1	60	i	i	79	i	i	37	i
CN=c1scc(-c2ccccc2Br)n1/N=C/c1ccc[nH]1	nt	i	i	58	i	i	i	i
COc1cccc(/C(C)=N/N=C(\C)c2cccc(OC)c2)c1	i	nt	nt	nt	nt	nt	nt	nt
Cc1cc(C)c(C)c(S(=O)(=O)NCCN2CCOCC2)c1C	i	nt	nt	nt	nt	nt	nt	nt
Cc1ccc(S(=O)(=O)N(C)c2ccc(C(=O)N3CCN(Cc4ccc5c(c4)OCO5)CC3)cc2)cc1	i	i	i	54	i	45	i	i
FC(F)Oc1ccc(-c2c[n+]3c(n2-c2ccccc2)CCCCC3)cc1	i	nt	nt	nt	i	nt	nt	nt
CC1CCN(S(=O)(=O)c2ccc3c(c2)N(C)C(=O)CC(=O)N3C)CC1	i	nt	nt	nt	nt	nt	nt	nt
Cc1ccsc1/C=N/Nc1nc(=O)[nH]nc1C	i	i	i	53	i	i	i	i
COc1ccc(-n2cc(-c3ccc(C)cc3)[n+]3c2SCC3)cc1	i	i	i	69	i	75	i	23
COC[C@H]1CCCN1[C@H]1CS(=O)(=O)N[C@@H]1COCc1ccccc1	i	nt	nt	nt	nt	nt	nt	nt
O=C(CSc1nnnn1C1CC2CCC1C2)Nc1ccnc2ccccc12 (stereo not given)	i	i	i	81	i	89	42	32
Cc1ccc(-c2cn(-c3ccccc3)c3[n+]2CCCS3)cc1	i	i	i	57	i	50	i	28
Cc1nc2nc(-c3ccc(Cl)cc3)cn2nc1C	i	i	i	66	i	i	i	i
COc1ccc2c(=O)c(-c3ccc4c(c3)OCO4)coc2c1	57	i	i	55	i	i	i	i
CCn1cnc2scc(-c3ccccc3)c2c1=O	i	i	i	i	i	nt	nt	nt
CSc1ccccc1NC(=O)C(C)N(C)CC(=O)N1CCN(Cc2ccccc2)CC1 (stereo not given)	i	nt	nt	nt	nt	nt	nt	nt
O=C(Nc1ccncc1)c1ccc(-c2ccccc2)cc1	51	i	i	82	i	77	i	i
O=C(c1ccc(-n2ccnc2)cc1)N1CCCC(CO)(Cc2cccc(Cl)c2)C1 (stereo not given)	i	nt	nt	nt	nt	nt	nt	nt
Cn1cnc2nc[nH]c2c1=S	i	nt	nt	nt	nt	nt	nt	nt
Cc1cc2nc(N3C(=O)CNC3=S)sc2cc1C	57	i	i	48	i	i	i	i
Cc1cc(C(=O)CSc2nc3ccccc3[nH]2)c(C)n1CC1CCCO1 (stereo not given)	76	i	i	97	i	63	22	i
Cc1nn2cc(-c3ccc(Cl)cc3)nc2s1	i	i	i	52	i	i	i	i
O=C(CCc1ccc(S(=O)(=O)N2CCOCC2)cc1)Nc1nc(COc2ccccc2)cs1	i	i	i	46	i	i	i	i
SMILES	C8 TRAIL sens	STAT3 act	STAT1 blocker	STAT3 inh-1	PPC-1+TRAIL kill	STAT3 inh-2	NFkB inh STAT3ct	STAT1 inh 2
COc1cc2c(cc1OC)C(=O)CCC2	i	nt	nt	nt	nt	nt	nt	nt
COc1ccc(C(=O)Nc2ccc3c(c2)nc2n3CCSC2)cc1	i	i	i	i	i	nt	nt	nt
c1cc2c3c(cccc3c1)NC1(CCCC1)N2	i	nt	nt	nt	nt	nt	nt	nt
Cc1ccc(C(=O)NCC(=O)N2CCN(c3ccccc3O)CC2)s1	i	nt	nt	nt	nt	nt	nt	nt
O=c1[nH]c(-c2ccncc2)nc2ccccc12	i	i	i	i	i	nt	nt	nt
CNc1nnc(-c2ccc(N(C)C)cc2)s1	73	i	i	53	60	i	i	i
CC(C)C(=O)N1CCCC1(C)C(=O)Nc1ccc2c(c1)OCO2 (stereo not given)	i	nt	nt	nt	nt	nt	nt	nt
CCOc1ccc(-n2c(-c3ccccc3)c[n+]3c2CCC3)cc1	i	i	i	71	i	59	i	22
CCOc1ccc(-n2c(-c3ccc(OC)cc3)c[n+]3c2CCCCC3)cc1	i	i	i	85	i	87	15	33
COc1cccc(OC)c1C(=O)NNC(=O)c1cccc(COc2ccc3c(c2)CCC3)c1	i	i	i	53	i	i	23	21
Cc1ccc2nc3c(c(Nc4cccc(O)c4)c2c1)CCC3	i	nt	nt	nt	nt	nt	nt	nt
O=C(CN1C(=O)C(c2ccc(F)cc2)=NC12CCCC2)Nc1ccc(F)cc1	i	i	i	58	i	54	14	22
Cc1ccccc1Nc1nc(N)nc(COC(=O)c2cccn2C)n1	i	i	i	i	i	nt	nt	nt
O=C(NC1=NCCS1)c1cc(-c2ccc(F)cc2)nc2ccccc12	i	i	i	i	i	nt	nt	nt
C=CCOc1ccc(/C=C/C(=O)OCC(=O)N2CCN(C(C)=O)CC2)cc1	i	nt	nt	nt	nt	nt	nt	nt
O=C(NCc1cccs1)c1cc(-c2ccc(O)cc2)on1	i	nt	nt	nt	i	nt	nt	nt
Cc1ccc2nc(-c3ccc(-c4ccccn4)s3)cn2c1	i	nt	nt	nt	i	nt	nt	nt
CCCCCC(=O)N1C[C@H](n2cc(-c3ccc(F)cc3)nn2)[C@@H](O)C[C@@H]1c1ccc(Cl)cc1	i	nt	nt	nt	nt	nt	nt	nt
O=C(NCCS(=O)(=O)NCc1ccccc1)c1ccc2c(c1)OCO2	i	nt	nt	nt	nt	nt	nt	nt
Cc1nc(NC(=O)c2ccccc2)sc1-c1csc(Nc2ccc(Cl)cc2)n1	nt	i	i	i	i	nt	nt	nt
CN1/C(=C\C(=O)C[n+]2cccc(C(N)=O)c2)C(C)(C)c2ccccc21	i	i	i	i	i	nt	nt	nt
Cc1ccc(S(=O)(=O)N2CCN(C(=O)COC(=O)CCOc3ccc(C(C)(C)C)cc3)CC2)cc1	i	nt	nt	nt	nt	nt	nt	nt
Cc1ccn2cc(C(=O)Nc3ccc4c(c3)OCCO4)nc2c1	62	i	i	44	i	i	i	i
COc1ccc(C(=O)NCCC2=CCCCC2)cc1	i	i	i	52	i	i	i	i
CCOC(=O)c1sc(=NC(=O)c2ccc(F)cc2)n(C)c1C	i	nt	nt	nt	nt	nt	nt	nt
COC(=O)Oc1ccc(/C=N/NC(=O)CSCc2ccccc2Br)cc1OC	i	i	i	58	i	66	i	i
O=C(Nc1ccc(S(=O)(=O)N2CCCC2)cc1)c1ccc(CN2CCc3ccccc3C2)cc1	i	i	i	82	i	85	34	i
CCC(C)(C)c1ccc(OCCCC[n+]2ccc(C)cc2)c(C(C)(C)CC)c1	nt	i	i	i	i	nt	nt	nt
CNC(=O)C[C@H]1C(=O)N(c2ccc(Br)cc2)C[C@@H]1C	i	nt	nt	nt	nt	nt	nt	nt

Compound activity: PubChem, several laboratories
